This is a sample that favours compounds with a hit; in the whole collection about 3% have one here.
PfHsp90 set2 = inhibits growth of yeast expressing Plasmodium falciparum Hsp90 | S. cerevisiae expressing PfHsp90, BacTiter-Glo ATP, 48 h; yeast lacking PDR1 and PDR3 efflux regulators | inhibition, % at 9.4 µM | hit rate 0.32% among 310,000;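 active = every replicate shows inhibition above about 80%, whatever the replicate mean, limit read from the data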;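 also: 0% = DMSO neutral controls and 100% = 20 µM radicicol positive controls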
CaV13 ICDI inh = Disruptors of the CACNA1D IQ motif to Ca2+-dependent inactivation inhibitor domain association, primary screening, Förster resonance energy transfer in intact living …; hit rate 0.098% among 340,000; HEK cells, CFP/YFP FRET ICDI-IQ, plate reader, 10 min; percent FRET-ratio fall versus neutral wells; inhibition, % at 12.3 µM;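 active = mean replicate inhibition of at least 30% and at least 1% of replicates passing that level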;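 also: 0% = median of the neutral control wells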
T cruzi inh = T. cruzi replication inhibition; T. cruzi beta-gal in NIH3T3, luminescence, 90 h; inhibition, % (no concentration beside the values); hit rate 1.4% among 300,000; AID 1885;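 active = mean inhibition across valid replicates above about 55%, limit read from the data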;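 also: signal also drops with host cell toxicity which is not excluded here; 0% = plate median of DMSO wells and 100% = zero luminescence signal; higher percent means less beta-gal luminescence so fewer parasites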
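System: mouse NIH/3T3 fibroblasts infected with β-gal-expressing T. cruzi Tulahuen C4 / Input: NIH/3T3 cells, 5,000 per well / Buffer or medium: Low-serum DMEM with 2% FBS / Probe or stimulus: 5000 reporter trypomastigotes per well / Schedule: ≥90 h infection period, 3 h prior cell attachment / Measured by: GalScreen luminescence, 60 min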
N-glyco inh = blocks N-linked glycosylation in D54 reporter cells; D54 ERlucT glycosylation luciferase reporter, 24 h; percent of 100 nM tunicamycin response; reporter increase, % at 12.5 µM; hit rate 0.23% among 360,000;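 active = mean luciferase reporter signal, scaled so untreated is 0 and the glycosylation-blocking control 100, at or above a set limit in every replicate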;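 also: luciferase carries N-glycosylation sites so blocking glycosylation raises the light; 0% = median of neutral control wells and 100% = median of 100 nM tunicamycin wells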
HSF-1 act = increases HSF-1 driven luciferase reporter signal | NIH3T3-HGL HSF-1 luciferase reporter, MG132, 8 h; 100% = twice DMSO control signal | activation, % at 9 µM | hit rate 1.7% among 300,000;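 active = mean replicate activation of at least 50% with a set share of replicates each reaching 50%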;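 also: 0% = median of the neutral control wells and 100% = twice that signal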
PvdQ inh = blocks Pseudomonas aeruginosa PvdQ acylase activity. purified PvdQ acylase, fluorescence plate reader. inhibition, % at 10 µM. hit rate 0.063% among 340,000. AID 488965; in the data active = inhibition above about 30%, passing the limit was not always enough;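 also: 0% = vehicle neutral wells and 100% = reference inhibitor wells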
An asterisk follows results filed as active; . = no result shown.

SMILES	PfHsp90 set2	CaV13 ICDI inh	T cruzi inh	N-glyco inh	HSF-1 act	PvdQ inh
O=C(C(=O)N1CCC(Cc2ccccc2)CC1)c1ccccc1Br	.	-5.5	.	.	.	.
Cc1cc(C)cc(NC(=S)Nc2cccc3cnccc23)c1	-20.1	-1.7	.	5.1	.	-9.1
Cc1cc2c(cc1C)-c1nnnn1C(N1CCCCC1)C(=O)N2 (centres undefined)	.	-14.0	.	.	.	.
CC(=O)Nc1ccc2cc3ccc(NC(C)=O)cc3nc2c1	-39.3	-9.2	8.9	36.3*	19.6	-15.1
CC(=O)c1cccc(NC(=O)C2Cc3c(-c4ccc(Cl)cc4)ccnc3O2)c1 (centres undefined)	.	.	.	0.2	.	.
Cc1ccc(C(=O)Nc2nc3c(s2)CCCC3)o1	21.4	-4.4	12.3	-12.3	60.1*	-6.0
COC(=O)c1cnc(N2CCCN(S(=O)(=O)c3ccc(C(F)(F)F)cc3)CC2)nc1C(F)(F)F	-1.4	-4.2	55.3*	-1.6	53.0*	3.2
CCN1C(=O)S/C(=C/c2ccc(Sc3nc4ccccc4[nH]3)o2)C1=O	0.2	-2.2	-18.0	-3.5	58.0*	-4.5
CC(=O)N(c1ccccc1C)C1CCCC1	-1.2	-5.3	-4.1	1.1	-6.4	-13.2
N#C/C(=C\c1cn(Cc2ccccc2)c2ccccc12)C(=O)NCc1ccco1	-19.2	-8.7	-4.6	-4.9	75.0*	1.6
Oc1ccc(Nc2nc3ccccc3nc2Nc2ccc(O)cc2)cc1	-9.3	.	71.2*	50.4*	-86.2	-8.3
COC(=O)C[C@H]1CC[C@H](NC(=O)Nc2ccccc2)[C@@H](CO)O1	.	-3.9	.	.	.	.
CC(C)[C@H](NC(=O)CC1CCCC1)C(=O)N1CCC[C@H]1C(=O)NCCc1ccccc1Cl	.	-10.4	.	.	.	.
COc1ccc(-c2csc(N(CCCN(C)C)C(=O)c3cccs3)n2)cc1	.	-5.1	65.7*	-3.0	21.7	-18.0
CN(C)c1ccc(NC(=S)Nc2ccc3c(c2)c(=O)n(C)n3-c2ccc(C(C)(C)C)cc2)cc1	.	-4.7	.	-5.3	.	.
COC(=O)c1cc2c(c3c4ccccc4n(S(=O)(=O)c4ccc(OC)cc4)c13)C(=O)N(C)C2	.	-9.1	.	.	.	.
COC(=O)c1cc2c(c3c4cc(OC)ccc4n(S(=O)(=O)c4ccc(F)cc4)c13)C(=O)N(CC(C)C)C2	.	-4.3	.	.	.	.
O=C(/C=C/c1ccco1)NC(=S)Nc1nc(-c2ccc(Cl)cc2)cs1	-2.4	-15.9	-5.2	2.5	63.3*	-17.7
COc1ccc(C2C(CC(=O)O)=C(Nc3ccccc3)C(=O)N2c2ccccc2)cc1 (centres undefined)	.	-6.2	-7.7	1.5	64.1*	-5.0
Cc1cc(N2CCN(C(=O)OC(C)(C)C)C[C@@H]2C)ccc1N1C[C@@H](C)O[C@@H](C)C1	.	-9.4	.	.	.	.
COC(=O)c1ccc(CSc2nc3ccccc3[nH]2)o1	-11.3	-4.7	1.5	-1.8	10.7	1.0
Cc1nc2ccccc2n1/N=C/c1ccc([N+](=O)[O-])o1	-64.4	-9.3	42.1	11.3	76.7*	9.0
Cc1cccc(NC(=O)CSc2nnc(-c3ccco3)c(-c3ccco3)n2)c1	5.9	-5.1	.	-0.2	.	2.8
CN(C)CCNC(=O)c1cc2sc3ccccc3c2s1	11.3	-3.6	59.4*	-5.9	18.0	-1.8
COc1ccc2c(c1)CCc1c(C(=O)N3CC4(C)CC3CC(C)(C)C4)noc1-2 (centres undefined)	12.5	-6.1	6.0	-0.8	84.2*	-13.9
SMILES	PfHsp90 set2	CaV13 ICDI inh	T cruzi inh	N-glyco inh	HSF-1 act	PvdQ inh
NC(=O)c1cccc(Nc2nc(C(N)COCc3ccccc3)cs2)n1 (centres undefined)	.	-5.2	.	2.1	.	.
CCN1CCN(c2ccc(NC(=O)CCc3c(C)nc4c(-c5ccc(F)cc5)c(C)nn4c3C)cc2)CC1	-20.0	-4.1	64.3*	-4.2	1.6	-6.9
O=C(COc1cc(Cl)c(Cl)cc1Cl)Nc1cccc(O)c1	-27.8	-4.1	10.6	-10.3	86.7*	-15.2
CCN1CCN(CCNC(=O)c2ccc(/C=C3\Sc4ccccc4N(Cc4ccccc4F)C3=O)cc2)CC1	0.3	-7.7	60.0*	-5.5	1.6	0.4
O=[N+]([O-])c1cccc(COc2ccc(CO)cc2)c1	.	-4.7	.	.	.	.
CC(C)c1ccc(OCC(=O)NC(=S)Nc2ccc3c4c(cccc24)CC3)cc1	-11.8	-5.7	3.3	-1.0	67.9*	6.9
Cc1nnc(N/N=C/c2ccccc2O)n1N	-10.0	-20.3	-8.9	4.0	71.3*	-5.2
CC(C)Nc1ccc(C(CC(N)=O)NC(=O)c2ccc(Br)cc2)cc1[N+](=O)[O-] (centres undefined)	-2.4	-9.2	-3.3	49.4*	1.3	-8.9
Cc1[nH]c2ccccc2c(=O)c1C(=O)/C=C/c1ccccc1	23.3	-2.6	48.1	-18.0	86.7*	6.4
O=C(O)c1cnc2ccc(Cl)cc2n1	.	-4.1	.	0.4	.	.
C/C(=N\NC(=O)c1nnn(-c2nonc2N)c1CN(C)c1ccccc1)c1ccccc1O	-7.9	-2.9	64.5*	-5.7	14.0	-6.5
c1ccc(Nc2nc(-c3ccccn3)cs2)cc1	-8.5	-4.4	43.2	-10.5	40.5	-4.6
COC(=O)C[C@H]1CC[C@@H](NC(=O)c2ccncc2)[C@@H](CO)O1	.	-4.7	.	.	.	.
CCn1c(=O)c([N+](=O)[O-])c(NCCN(C)C)c2ccccc21	-0.6	-4.5	7.5	4.6	-1.1	-9.3
O=c1cc2oc3cc(O)c(O)cc3c(-c3ccccc3[N+](=O)[O-])c-2cc1O	82.9*	-5.7	-27.0	-13.4	-17.9	-1.9
CN(C)CCCN(C(=O)c1cccs1)c1nc2cc3c(cc2s1)OCO3	-6.1	-7.3	67.0*	1.8	14.8	21.5
N/C(Cc1ccc(Cl)cc1Cl)=N\OC(=O)c1cccs1	82.9*	-4.6	1.6	0.8	23.5	-10.3
CCN(CC)C(=O)C1=C(C)N(Cc2ccccc2)C(=O)C(CC(=O)NC2CCCC2)C1 (centres undefined)	.	-6.8	.	0.2	.	.
CCn1c(=O)c(CCC(=O)NCC2CCCO2)c(C)c2c(C)nn(-c3ccccc3)c21 (centres undefined)	-12.4	-2.3	-1.4	-3.9	-4.1	-5.4
Cc1ccc(NC(=O)c2ccc(Nc3c([N+](=O)[O-])cc([N+](=O)[O-])cc3[N+](=O)[O-])cc2)cc1	-17.1	-4.8	59.4*	-0.4	-71.7	-10.9
NC(=O)C1(N2CCCCC2)CCN(c2nc(-c3ccc(Br)cc3)cs2)CC1	-13.4	-8.0	60.2*	2.6	19.5	14.4

Compound activity: PubChem BioAssay, Broad Institute
